Experimental data published in ChEMBL document CHEMBL1649503, “Alkoxyalkyl esters of 9-(s)-(3-hydroxy-2-phosphonomethoxypropyl) adenine are potent and selective inhibitors of hepatitis B virus (HBV) replication in vitro and in HBV transgenic mice in vivo” (Antimicrob Agents Chemother, 2009).

Experiments:
Hepatitis B virus [1] = experiment: Antiviral activity against HBV infected in human HepG2(2.2.15) cells assessed as decrease in extracellular viral DNA level after 24 hrs by blot hybridization assay; format: functional, organism-based; details: HepG2 2.2.15, 24 h
Summary of the method: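 Confluent 2.2.15 cells in RPMI 1640 with 2% FBS got nine consecutive daily doses, with medium replaced daily with drug-containing medium. Six wells per concentration over two replicate plates. Cells were pelleted from the medium, which was kept at 4°C and not frozen. Extracellular HBV DNA was quantified by blot hybridization 24 h after the last dose.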

[2] = Selectivity index, ratio of CC50 for human HepG2(2.2.15) cells to EC50 for HBV infected in human HepG2(2.2.15) cells
Summary of the method: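 Ratio from two 2.2.15 readouts after nine daily doses in RPMI/2% FBS. Extracellular HBV DNA was measured by quantitative blot hybridization and cytotoxicity by neutral red uptake (three cultures per concentration), both 24 h after the final dose.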

HepG2 [3] = experiment: Drug metabolism in human HepG2 cells assessed as unidentified metabolite uptake at 10 uM after 48 hrs; format: ADME, cell-based; details: hepg2, 48 h
HepG2 [4] = experiment: Drug metabolism in human HepG2 cells assessed as HPMPA uptake at 10 uM after 24 hrs; format: ADME, cell-based; details: hepg2, 24 h
Summary of the method: (§1)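 Nearly confluent HepG2 flasks got 14C-labeled drug (final 10 µM, 50 mCi/mmol) for 24 h. Cells were washed with cold PBS, lysed in water by two freeze-thaw cycles and sonication, then extracted with cold TCA (8% final) and centrifuged at 4°C. Supernatant was counted and analyzed by SAX ion-exchange HPLC, with metabolites assigned by retention versus reference standards.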

HepG2 [5] = experiment: Drug metabolism in human HepG2 cells assessed as HPMPA uptake at 10 uM after 48 hrs; format: ADME, cell-based; details: hepg2, 48 h
HepG2 [6] = experiment: Drug metabolism in human HepG2 cells assessed as HPMPAp uptake at 10 uM after 24 hrs; format: ADME, cell-based; details: hepg2, 24 h; summary of the method: as §1
HepG2 [7] = experiment: Drug metabolism in human HepG2 cells assessed as HPMPApp uptake at 10 uM after 24 hrs; format: ADME, cell-based; details: hepg2, 24 h; summary of the method: as §1
[8] = Tmax in Swiss-Webster mouse lung at 10 mg/kg, po after 24 hrs; format: ADME, organism-based; set-up: dose 10 mg/kg, route oral
Summary of the method: (§2)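 Female Swiss-Webster mice (about 25 g) got one 10 mg/kg dose of the 8-14C-labeled ester (50 mCi/mmol) in 0.7% saline, by oral gavage or intraperitoneal injection. Blood was taken at 1, 3, 6, 12 and 24 h. Liver, spleen, kidney, lung, heart and brain were excised, washed and weighed. Drug plus metabolites were measured by liquid scintillation as µM plasma equivalents or nmol/g tissue. Each time point is the mean of three replicates.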

[9] = Tmax in Swiss-Webster mouse heart at 10 mg/kg, po after 24 hrs; format: ADME, organism-based; set-up: dose 10 mg/kg, route oral
Summary of the method: (§3)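 Female Swiss-Webster mice (about 25 g) each got a single 10 mg/kg dose of the 14C-labeled (8-14C) ester (50 mCi/mmol) in 0.7% saline, by oral gavage or ip injection. Blood was taken at 1, 3, 6, 12 and 24 h, and liver, spleen, kidney, lung, heart and brain were excised, washed and weighed. Radioactivity was measured by scintillation counting as µM plasma equivalents or nmol/g tissue, mean of three per time point.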

[10] = Cmax in Swiss-Webster mouse plasma assessed per gram of tissue at 10 mg/kg, po after 24 hrs; format: ADME, organism-based; set-up: dose 10 mg/kg, route oral; summary of the method: as §3
Liver [11] = experiment: Cmax in Swiss-Webster mouse liver assessed per gram of tissue at 10 mg/kg, po after 24 hrs; format: ADME, organism-based; set-up: dose 10 mg/kg, route oral; details: in vivo; summary of the method: as §3
Kidney [12] = experiment: Cmax in Swiss-Webster mouse kidney assessed per gram of tissue at 10 mg/kg, po after 24 hrs; format: ADME, organism-based; set-up: dose 10 mg/kg, route oral; details: in vivo; summary of the method: as §3
Spleen [13] = experiment: Cmax in Swiss-Webster mouse spleen assessed per gram of tissue at 10 mg/kg, po after 24 hrs; format: ADME, organism-based; set-up: dose 10 mg/kg, route oral; details: in vivo; summary of the method: as §3
Liver [14] = experiment: AUC in Swiss-Webster mouse liver assessed per gram of tissue at 10 mg/kg, po after 24 hrs; format: ADME, organism-based; set-up: time < 24 hr, dose 10 mg/kg, route oral; details: in vivo; summary of the method: as §3
Kidney [15] = experiment: AUC in Swiss-Webster mouse kidney assessed per gram of tissue at 10 mg/kg, po after 24 hrs; format: ADME, organism-based; set-up: time < 24 hr, dose 10 mg/kg, route oral; details: in vivo; summary of the method: as §3
Lung [16] = experiment: AUC in Swiss-Webster mouse lung assessed per gram of tissue at 10 mg/kg, po after 24 hrs; format: ADME, organism-based; set-up: time < 24 hr, dose 10 mg/kg, route oral; details: in vivo; summary of the method: as §3
Heart = experiment: AUC in Swiss-Webster mouse heart assessed per gram of tissue at 10 mg/kg, po after 24 hrs; format: ADME, organism-based; set-up: time < 24 hr, dose 10 mg/kg, route oral; details: in vivo; summary of the method: as §3
[17] = Tmax in Swiss-Webster mouse plasma at 10 mg/kg, ip after 24 hrs; format: ADME, organism-based; set-up: dose 10 mg/kg, route intraperitoneal; summary of the method: as §2
[18] = Tmax in Swiss-Webster mouse lung at 10 mg/kg, ip after 24 hrs; format: ADME, organism-based; set-up: dose 10 mg/kg, route intraperitoneal; summary of the method: as §2
[19] = Tmax in Swiss-Webster mouse spleen at 10 mg/kg, ip after 24 hrs; format: ADME, organism-based; set-up: dose 10 mg/kg, route intraperitoneal; summary of the method: as §2
[20] = Tmax in Swiss-Webster mouse brain at 10 mg/kg, ip after 24 hrs; format: ADME, organism-based; set-up: dose 10 mg/kg, route intraperitoneal; summary of the method: as §3
[21] = Cmax in Swiss-Webster mouse plasma assessed per gram of tissue at 10 mg/kg, ip after 24 hrs; format: ADME, organism-based; set-up: dose 10 mg/kg, route intraperitoneal; summary of the method: as §3
Kidney [22] = experiment: Cmax in Swiss-Webster mouse kidney assessed per gram of tissue at 10 mg/kg, ip after 24 hrs; format: ADME, organism-based; set-up: dose 10 mg/kg, route intraperitoneal; details: in vivo; summary of the method: as §3
Spleen [23] = experiment: Cmax in Swiss-Webster mouse spleen assessed per gram of tissue at 10 mg/kg, ip after 24 hrs; format: ADME, organism-based; set-up: dose 10 mg/kg, route intraperitoneal; details: in vivo; summary of the method: as §3
Brain = experiment: Cmax in Swiss-Webster mouse brain assessed per gram of tissue at 10 mg/kg, ip after 24 hrs; format: ADME, organism-based; set-up: dose 10 mg/kg, route intraperitoneal; details: in vivo; summary of the method: as §3
Kidney [24] = experiment: AUC in Swiss-Webster mouse kidney assessed per gram of tissue at 10 mg/kg, ip after 24 hrs; format: ADME, organism-based; set-up: time < 24 hr, dose 10 mg/kg, route intraperitoneal; details: in vivo; summary of the method: as §3
Lung [25] = experiment: AUC in Swiss-Webster mouse lung assessed per gram of tissue at 10 mg/kg, ip after 24 hrs; format: ADME, organism-based; set-up: time < 24 hr, dose 10 mg/kg, route intraperitoneal; details: in vivo; summary of the method: as §3
Hepatitis B virus [26] = experiment: Antiviral activity against HBV harboring RNA polymerase L180M mutant gene infected in human HuH7 cells assessed as decrease in viral transient transfection after 5 days; details: Huh-7, 5 days
Hepatitis B virus [27] = experiment: Antiviral activity against HBV harboring RNA polymerase M204I mutant gene infected in human HuH7 cells assessed as decrease in viral transient transfection after 5 days; details: Huh-7, 5 days

CCCCCCCCCCCCCCCCOCCCOP(=O)(O)CO[C@H](CO)Cn1cnc2c(N)ncnc21
EC50 (Hepatitis B virus [1]): 0.188 µM | EC90 (Hepatitis B virus [1]): 0.616 µM | Selectivity Index [2]: >483 | Drug uptake (HepG2 [3]): 402 pmol | Drug uptake (HepG2 [4]): 1007 pmol | Drug uptake (HepG2 [5]): 393 pmol | Drug uptake (HepG2 [6]): 255 pmol | Drug uptake (HepG2 [7]): 888 pmol | Tmax [8]: 3 h | Tmax [9]: 1 h | Cmax [10]: 1110 nM | Cmax (Liver [11]): 21.1 nmol/g | Cmax (Kidney [12]): 5.07 nmol/g | Cmax (Spleen [13]): 0.22 nmol/g | AUC (Liver [14]): 222.2 nmol·h/g | AUC (Kidney [15]): 68.8 nmol·h/g | AUC (Lung [16]): 12.8 nmol·h/g | AUC (Heart): 2.69 nmol·h/g | Tmax [17]: 3 h | Tmax [18]: 1 h | Tmax [19]: 1 h | Tmax [20]: 1 h | Cmax [21]: 2230 nM | Cmax (Kidney [22]): 22.9 nmol/g | Cmax (Spleen [23]): 1.58 nmol/g | Cmax (Brain): 0.16 nmol/g | AUC (Kidney [24]): 195.7 nmol·h/g | AUC (Lung [25]): 21.5 nmol·h/g | EC50 (Hepatitis B virus [26]): 1 µM | EC90 (Hepatitis B virus [26]): 3.5 µM | EC50 (Hepatitis B virus [27]): 1.2 µM | EC90 (Hepatitis B virus [27]): 4 µM
